Source: PubChem (several laboratories)
Tb MetRS inh: Trypanosoma brucei MetRS inhibition; inhibition, % at 11.9 µM; hit rate 0.4% among 360,000; purified T. brucei MetRS, ATP depletion, Kinase-Glo luminescence;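 active = inhibition above a per-plate cutoff of the control wells' mean inhibition plus 3 SD, cut at about 5.5% in these data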;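 note: 0% = DMSO wells median and 100% = median of wells with control inhibitor compound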
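Test system: purified T. brucei MetRS enzyme. Also added: ATP, methionine and E. coli bulk tRNA substrates. Compound: 11.9 µM single point. Schedule: 15 min enzyme-compound preincubation, 2 h reaction, 10 min detection, 25 °C. Signal: luciferase luminescence of residual ATP, Kinase-Glo. Evaluation: percent inhibition versus plate control medians. Controls: DMSO wells, low control.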
SMARCA2 act: increases SMARCA2 function in MMTV reporter cells. MG213 cells, MMTV-luciferase reporter, dexamethasone, overnight. hit rate 1% among 370,000. activation, % at 9.1 µM; in the data active = activation above about 7.8%;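 note: 0% = vehicle wells and 100% = reference activator wells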
H9c2 TAG inh: inhibitors of triacylglycerol accumulation; inhibition, % at 12.5 µM; H9c2 cells, Nile Red lipid (TAG) fluorescence; cells loaded with 200 µM oleic acid; hit rate 0.66% among 230,000; AID 651582;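 active = pattern-corrected inhibition of lipid staining of at least 50% with the nuclear-stain viability signal not falling by more than 50%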;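 note: 0% = DMSO wells and 100% = triacsin C control wells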
AHR activator: activators of human aryl hydrocarbon receptor; AHR-responsive luciferase reporter cells, luminescence; activation, % at 5 µM; hit rate 2.5% among 320,000; AID 2796; in the data active = activation above about 47%;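 note: 0% = vehicle wells and 100% = reference agonist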
Target sequence (P35869 whole entry, looked up): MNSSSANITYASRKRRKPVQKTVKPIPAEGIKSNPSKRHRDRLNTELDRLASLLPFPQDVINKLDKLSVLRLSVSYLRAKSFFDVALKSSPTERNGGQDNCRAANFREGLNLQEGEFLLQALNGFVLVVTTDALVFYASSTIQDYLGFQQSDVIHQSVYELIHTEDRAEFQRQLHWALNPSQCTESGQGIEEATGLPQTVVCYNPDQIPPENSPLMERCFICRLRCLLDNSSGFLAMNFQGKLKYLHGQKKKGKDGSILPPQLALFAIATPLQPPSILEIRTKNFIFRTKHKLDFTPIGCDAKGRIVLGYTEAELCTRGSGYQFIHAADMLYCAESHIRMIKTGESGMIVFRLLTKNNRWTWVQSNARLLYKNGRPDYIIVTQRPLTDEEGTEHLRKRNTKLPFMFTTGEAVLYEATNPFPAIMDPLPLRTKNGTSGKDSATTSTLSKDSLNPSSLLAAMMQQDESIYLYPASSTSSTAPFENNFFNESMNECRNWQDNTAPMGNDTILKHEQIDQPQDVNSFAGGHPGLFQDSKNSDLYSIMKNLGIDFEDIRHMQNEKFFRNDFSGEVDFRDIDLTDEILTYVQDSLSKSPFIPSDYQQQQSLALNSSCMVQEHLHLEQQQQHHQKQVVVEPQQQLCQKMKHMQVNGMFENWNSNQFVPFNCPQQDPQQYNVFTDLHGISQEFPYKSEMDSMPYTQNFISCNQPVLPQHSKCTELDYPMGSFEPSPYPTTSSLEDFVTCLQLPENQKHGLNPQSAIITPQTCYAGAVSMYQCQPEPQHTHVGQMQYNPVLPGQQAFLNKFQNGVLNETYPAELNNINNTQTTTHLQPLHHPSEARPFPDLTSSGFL
Efflux pump inh: blocks antifungal efflux pumps in multiplex yeast assay. inhibition, % at 10 µM. hit rate 0.44% among 330,000. S. cerevisiae Candida pump triplex, Nile Red efflux. AID 485275;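 active = plate passing quality check with inhibition over a set limit, or well fluorescence over plate mean plus 4 SD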;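 note: Nile Red retained in pooled yeast measured as flow cytometry median fluorescence; 0% = buffer negative control and 100% = Enniatin B positive control; higher means more Nile Red kept so more efflux inhibition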
* = called active by the depositor; . = no result shown. Rows were chosen to be rich in hits. Some 4.1% of all compounds tested hit in one or more screens of this group.

SMILES	Tb MetRS inh	SMARCA2 act	H9c2 TAG inh	AHR activator	Efflux pump inh
COc1cc2c(cc1NC(=O)C(C)OC(=O)c1ccc(S(=O)(=O)Nc3ccccc3Cl)cc1)oc1ccccc12 (centres undefined)	1	4	.	78*	0
CC12CCC(C(=O)NCc3ccccc3)(OC1=O)C2(C)C (centres undefined)	-1	-2	6	2	0
NC(=S)NN=Cc1nccc2c(C(F)(F)C(F)(F)C(F)(F)F)cccc12	0	-6	74*	.	.
CCN1CCN(c2cc(C(C)C)nc3c(-c4ccccc4)c(C)nn23)CC1	-1	-7	45	-2	0
Cc1cc(C(=O)NCCCn2ccnc2)sc1-c1ccccc1	-2	-3	.	70*	1
N/C(=N\OC(=O)Nc1ccc(Cl)cc1)c1ncc(C(F)(F)F)cc1Cl	0	3	.	1	0
Cc1cc(NC(=O)c2ccccc2)ccc1NC(=O)c1ccccc1Cl	-1	-1	14	22	0
O=C(c1ccco1)N1CCN(c2ncnc3c(-c4ccccc4)nsc23)CC1	0	1	-2	66*	0
CN(Cc1ccccc1)C(=O)OCc1cn(Cc2ccc(Cl)cc2)nn1	.	-1	.	.	.
Clc1ccc(-c2cnn3c(-c4ccncc4)ccnc23)cc1	0	3	-5	72*	0
N#Cc1cc(-c2ccccc2)nc(NN)n1	-1	-4	-2	11	0
CCOc1ccc(NC(=O)CSc2nnc(-c3n[nH]c4c3CCC4)n2N)cc1	.	0	.	.	.
CCCN(CCC)C(=O)c1cc(-c2ccc3c(c2)OCO3)nc2ccccc12	-1	.	10	66*	0
C/C(=N\NC(=O)C12CCC(C)(C(=O)O1)C2(C)C)c1ccccc1O (centres undefined)	-1	-4	52*	5	0
N#Cc1ccccc1OCC(=O)Nc1nnc(C2CC2)s1	-1	-3	16	64*	0
N=c1n(CCN2CCCCC2)c2ccccc2n1CC(=O)c1ccc(Cl)c(Cl)c1	-1	-4	46	111*	0
COc1cccc(C(=O)N2CCN(C(=O)c3cccc(F)c3)CC2)c1	0	-3	-1	4	0
Cn1cccc1C(=O)N1CCN(S(=O)(=O)c2ccccc2F)CC1	.	-3	.	.	.
O=C(C1CC1)N1CCN(S(=O)(=O)c2ccc3c(c2)OCCO3)CC1	-1	-3	-7	55*	0
N#CCCn1c2ccccc2c2nc3ccccc3nc21	-1	3	5	70*	0
O=c1cc(-c2ccccc2)oc2cc(O)ccc12	0	4	.	.	.
CC(C)Cc1nc2oc3c(NCC(C)O)ncnc3c2c2c1CCCC2 (centres undefined)	2	-1	7	10	0
O=C(CN1C(=O)COc2ccccc21)c1ccc(Cl)cc1	-1	5	6	50*	0
CN1CCN(/N=C/c2c3ccccc3c(Cl)c3ccccc23)CC1	0	0	14	57*	0
Cc1cccc2nc3ccccc3cc12	0	-3	-1	-1	0
SMILES	Tb MetRS inh	SMARCA2 act	H9c2 TAG inh	AHR activator	Efflux pump inh
COC(=O)C1CN(CCc2ccccc2)CCS(=O)(=O)N1Cc1ccc(Cl)cc1 (centres undefined)	.	-1	.	.	.
O=C(NNC1=Nc2ccccc2SC1)c1ccccc1F	0	-2	-22	56*	0
CN1CCN(/N=C/c2ccc(-c3ccccc3)cc2)CC1	0	2	10	-6	0
N#C/C(=C\c1c[nH]c2ccccc12)c1nnc2n1CCCCC2	4	3	.	-12	0
CCn1cc(Br)c(C(=O)NN)n1	-1	3	-5	50*	0
O=C(Nc1ccccc1)Nc1nc2ncccn2c1-c1ccc(F)c(F)c1	.	0	.	.	.
c1ccc(-c2cc3ccccc3[nH]2)cc1	0	-1	-6	50*	0
OC(c1ccccc1)(c1ccccc1)C1CCN(CCCOc2ccc(-c3cccnc3)cc2)CC1	.	6	.	.	.
COc1ccc(OC)c(N/C(N)=N/c2nc(C)cc(C)n2)c1	0	-2	-24	66*	0
COc1ccc(N2C(=O)[C@@H]3[C@H](C2=O)[C@H]2c4ccccc4C=CN2[C@@H]3C(=O)Nc2ccccc2)cc1	1	-2	7	56*	0
O=C(NCCc1ccccc1)OCc1cn(-c2ccc(Cl)cc2)nn1	.	-1	.	.	.
O=C(Nc1nc2ccccc2[nH]1)c1cccc([N+](=O)[O-])c1	-1	5	-5	50*	0
C/C(=N\Nc1nc(N)cc(Cl)n1)c1cccc(N)c1	-1	3	.	65*	0
O=[N+]([O-])c1ccc(O)c(/C=N/n2cnc3ccccc32)c1	0	-2	.	56*	0
CCN1c2ccccc2NC2C1C(C(C)=O)C(=O)N2c1ccc(Cl)cc1 (centres undefined)	0	0	.	83*	0
